Common to all, as to type: biochemical
In assay [1] the target is T1, S. pneumoniae LeuRS (SpLeuRS) (Streptococcus pneumoniae serotype 4, UniProt Q97SS0).
T1 sequence (Q97SS0 1-833): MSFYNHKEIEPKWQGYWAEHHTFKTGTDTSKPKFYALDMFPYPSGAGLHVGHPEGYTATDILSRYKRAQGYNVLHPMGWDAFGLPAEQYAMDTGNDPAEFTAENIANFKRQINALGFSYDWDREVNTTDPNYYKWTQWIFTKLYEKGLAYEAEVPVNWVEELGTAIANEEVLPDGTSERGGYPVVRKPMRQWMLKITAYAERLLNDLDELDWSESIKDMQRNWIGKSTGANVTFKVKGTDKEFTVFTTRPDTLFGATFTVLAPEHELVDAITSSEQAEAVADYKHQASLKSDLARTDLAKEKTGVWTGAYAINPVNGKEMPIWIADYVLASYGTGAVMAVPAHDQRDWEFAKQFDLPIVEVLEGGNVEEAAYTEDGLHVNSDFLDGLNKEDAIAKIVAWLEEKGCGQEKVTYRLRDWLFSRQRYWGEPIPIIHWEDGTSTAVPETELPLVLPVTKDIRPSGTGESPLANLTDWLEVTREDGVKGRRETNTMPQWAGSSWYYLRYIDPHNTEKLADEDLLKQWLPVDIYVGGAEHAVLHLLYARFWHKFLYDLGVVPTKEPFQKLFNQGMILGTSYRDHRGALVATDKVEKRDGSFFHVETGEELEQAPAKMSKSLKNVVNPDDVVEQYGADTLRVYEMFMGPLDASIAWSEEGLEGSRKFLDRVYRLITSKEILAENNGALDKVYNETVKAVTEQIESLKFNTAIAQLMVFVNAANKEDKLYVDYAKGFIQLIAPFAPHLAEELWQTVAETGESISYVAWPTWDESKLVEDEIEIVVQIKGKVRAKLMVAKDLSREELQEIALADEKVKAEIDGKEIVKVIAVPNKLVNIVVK
The experiment in a line: Aminoacylation inhibition. Summed up:
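Aminoacylation at 37°C with [3H]leucine, started with 4 mM ATP, in Tris-HCl pH 7.5 buffer. Each LeuRS was used at equal activity, i.e. forming 10 pmol Leu-tRNALeu in 5 min. At least six test-compound concentrations were tested. IC50 was taken from a fitted dose-response curve, as the mean of at least two independent experiments.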

The target in assay [2] is T2, Human mitochondrial LeuRS (Homo sapiens, UniProt Q15031).
T2 sequence (Q15031 1-903): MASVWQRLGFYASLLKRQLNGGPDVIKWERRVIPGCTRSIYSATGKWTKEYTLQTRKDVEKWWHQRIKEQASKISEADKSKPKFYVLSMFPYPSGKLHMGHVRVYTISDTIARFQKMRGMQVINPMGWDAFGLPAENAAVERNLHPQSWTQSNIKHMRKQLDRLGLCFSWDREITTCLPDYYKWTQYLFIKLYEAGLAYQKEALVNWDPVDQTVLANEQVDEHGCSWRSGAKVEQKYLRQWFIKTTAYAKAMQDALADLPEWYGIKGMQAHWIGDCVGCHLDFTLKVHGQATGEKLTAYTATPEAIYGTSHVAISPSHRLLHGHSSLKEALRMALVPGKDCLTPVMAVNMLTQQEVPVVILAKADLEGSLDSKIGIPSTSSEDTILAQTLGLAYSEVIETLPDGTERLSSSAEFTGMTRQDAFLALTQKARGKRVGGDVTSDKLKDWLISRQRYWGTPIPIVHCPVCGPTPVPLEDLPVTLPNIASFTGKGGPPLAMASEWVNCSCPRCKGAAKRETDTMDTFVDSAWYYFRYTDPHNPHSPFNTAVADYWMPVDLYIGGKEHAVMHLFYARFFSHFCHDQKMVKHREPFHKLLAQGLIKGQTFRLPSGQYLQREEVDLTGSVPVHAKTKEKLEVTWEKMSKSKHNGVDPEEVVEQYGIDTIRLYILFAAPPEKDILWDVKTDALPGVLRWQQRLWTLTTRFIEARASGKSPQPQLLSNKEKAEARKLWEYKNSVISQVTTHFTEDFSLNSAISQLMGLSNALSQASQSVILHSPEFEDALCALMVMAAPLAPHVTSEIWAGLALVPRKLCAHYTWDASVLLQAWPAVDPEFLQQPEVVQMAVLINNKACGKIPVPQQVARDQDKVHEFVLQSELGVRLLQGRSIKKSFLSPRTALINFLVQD
Put plainly: Aminoacylation inhibition. In outline:
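Human cytosolic or mitochondrial LeuRS, expressed in E. coli. Aminoacylation run at 30°C. At least six test-compound concentrations were tested, with enzyme amount set to form 10 pmol Leu-tRNALeu in 5 min. IC50 was taken from a fitted dose-response curve, as the mean of at least two independent experiments.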

For a further assay, the target named is T3, SpLeuRS (Streptococcus pneumoniae serotype 4, UniProt Q97SS0).
T3 sequence (Q97SS0 1-833): T1 sequence (Q97SS0 1-833)
Put plainly: Post-transfer editing. Particulars: 5 or 50 μM ZCL039, 1 μM [3H]Met-SptRNALeu. Summed up:
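Enzyme and test compound were preincubated 20 min. Substrate was mischarged with the EcLeuRS-D345A editing mutant (30 min, 37°C), then acid-phenol extracted. Controls: DMSO, and no-enzyme spontaneous hydrolysis. Means of three experiments.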

The next assay concerns the target T4, SpLeuRS C399S (Streptococcus pneumoniae serotype 4, UniProt Q97SS0, W399S).
T4 sequence (Q97SS0 1-833 W399S): T1 sequence (Q97SS0 1-833) with W399S
The experiment in a line: Aminoacylation and deacylation by SpLeuRS C399S mutant. Particulars: 50 μM ZCL039.

The structures appear in SMILES notation. Numbering of substitutions follows the chain as printed.

What is called IC50 is the point on the concentration scale where inhibition reaches its midpoint. On to `OB1OCc2ccc(C(O)c3ccccc3)cc21` (stereo not shown) [ZCL039, [6-(1-phenyl-1-hydroxylmethyl)]-1,3-dihydro-1-hydroxy-2,1-benzoxaborole], for which the IC50 in assay [1] was 1720 ± 50 nM; in assay [2], > 250000 nM. Besides, at SpLeuRS, the “Effect on hydrolysis of mischarged Met-SptRNALeu (editing)” value is given as “severely block”. Besides, at SpLeuRS C399S, the “Sensitivity of C399S mutant to ZCL039” value is listed as “comparable to the wild-type SpLeuRS”.

For the origin of these results see PMC3747510 (Scientific Reports, 2013).
